ChEMBL document CHEMBL4368913, “Design, Synthesis, and Biological Evaluation of 6-Substituted Thieno[3,2- d]pyrimidine Analogues as Dual Epidermal Growth Factor Receptor Kinase and Microtubule Inhibitors” (J Med Chem, 2019)

Assays:
[1] = tested on: A549; assay: Antiproliferative activity against human A549 cells after 72 hrs by MTT assay; assay type: functional, cell-based; conditions: A549, 72 h
[2] = tested on: HT-29; assay: Antiproliferative activity against human HT-29 cells after 72 hrs by MTT assay; assay type: functional, cell-based; conditions: HT-29, 72 h
[3] = tested on: RS4-11; assay: Antiproliferative activity against human RS4:11 cells after 72 hrs by MTT assay; assay type: functional, cell-based; conditions: RS4-11, 72 h
Outline: (§1)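 Cells in medium with 10% FBS, seeded at 8×10^3 per well, 18 h at 37 °C, 5% CO2, then graded compound concentrations (DMSO ≤0.25%) for 72 h. Viability by MTT. […] Mean ± SE of dose-response curves from at least three independent experiments.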

[4] = tested on: Jurkat; assay: Antiproliferative activity against human Jurkat cells after 72 hrs by MTT assay; assay type: functional, cell-based; outline: as §1
[5] = tested on: HeLa; assay: Antiproliferative activity against human HeLa cells after 72 hrs by MTT assay; assay type: functional, cell-based
[6] = tested on: B16; assay: Antitumor activity against mouse B16 cells allografted in C57BL/6 mouse assessed as reduction in tumor burden at 30 mg/kg, ip dosing starting on day 9 post tumor injection administered […] on day 9,11, 13 and 15 relative to control; assay type: functional; parameters: scale not given: the % may be the effect or the level left
Outline: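 Male C57BL/6 mice, six weeks old, given 2.5×10^5 BL6-B16 murine melanoma cells subcutaneously in the dorsolateral flank in PBS. Once tumours were palpable, compound in 50 µL DMSO was given intraperitoneally every other day from day 9 (days 9, 11, 13, 15); controls received vehicle. Tumour volume compared with control; 5 animals per group; mean ± SEM.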

[7] = biological target: T1, Vascular endothelial growth factor receptor 2 (Homo sapiens, UniProt P35968); assay: Inhibition of VEGFR2 (unknown origin)
[8] = biological target: Tubulin (Bos taurus) (UniProt Q6B856+Q862L2+Q862F3); assay: Inhibition of [3H]-colchicine binding to bovine brain tubulin at 1 to 5 uM after 20 mins relative to control
Outline: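 Colchicine-binding inhibition in mixtures of 1 μM tubulin, 5 μM [3H]colchicine and test compound at 1 or 5 μM.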

[9] = biological target: Epidermal growth factor receptor (Homo sapiens, UniProt P00533); assay: Inhibition of wild type EGFR (unknown origin) by bioluminescent ADP-glo kinase assay
[10] = biological target: Tubulin (Bos taurus, UniProt Q6B856+Q862L2+Q862F3); assay: Inhibition of bovine brain tubulin polymerization after 20 mins
Outline: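 Bovine brain tubulin (10 μM) preincubated with varying compound concentrations in 0.8 M monosodium glutamate, pH 6.6, at 30 °C, then chilled to 0 °C. 0.4 mM GTP added, mixtures warmed to 30 °C, assembly followed by turbidity at 350 nm.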

[11] = biological target: T1, Vascular endothelial growth factor receptor 2; assay: Inhibition of wild type VEGFR2 (unknown origin) by bioluminescent ADP-glo kinase assay

Chain of Epidermal growth factor receptor (P00533 whole entry): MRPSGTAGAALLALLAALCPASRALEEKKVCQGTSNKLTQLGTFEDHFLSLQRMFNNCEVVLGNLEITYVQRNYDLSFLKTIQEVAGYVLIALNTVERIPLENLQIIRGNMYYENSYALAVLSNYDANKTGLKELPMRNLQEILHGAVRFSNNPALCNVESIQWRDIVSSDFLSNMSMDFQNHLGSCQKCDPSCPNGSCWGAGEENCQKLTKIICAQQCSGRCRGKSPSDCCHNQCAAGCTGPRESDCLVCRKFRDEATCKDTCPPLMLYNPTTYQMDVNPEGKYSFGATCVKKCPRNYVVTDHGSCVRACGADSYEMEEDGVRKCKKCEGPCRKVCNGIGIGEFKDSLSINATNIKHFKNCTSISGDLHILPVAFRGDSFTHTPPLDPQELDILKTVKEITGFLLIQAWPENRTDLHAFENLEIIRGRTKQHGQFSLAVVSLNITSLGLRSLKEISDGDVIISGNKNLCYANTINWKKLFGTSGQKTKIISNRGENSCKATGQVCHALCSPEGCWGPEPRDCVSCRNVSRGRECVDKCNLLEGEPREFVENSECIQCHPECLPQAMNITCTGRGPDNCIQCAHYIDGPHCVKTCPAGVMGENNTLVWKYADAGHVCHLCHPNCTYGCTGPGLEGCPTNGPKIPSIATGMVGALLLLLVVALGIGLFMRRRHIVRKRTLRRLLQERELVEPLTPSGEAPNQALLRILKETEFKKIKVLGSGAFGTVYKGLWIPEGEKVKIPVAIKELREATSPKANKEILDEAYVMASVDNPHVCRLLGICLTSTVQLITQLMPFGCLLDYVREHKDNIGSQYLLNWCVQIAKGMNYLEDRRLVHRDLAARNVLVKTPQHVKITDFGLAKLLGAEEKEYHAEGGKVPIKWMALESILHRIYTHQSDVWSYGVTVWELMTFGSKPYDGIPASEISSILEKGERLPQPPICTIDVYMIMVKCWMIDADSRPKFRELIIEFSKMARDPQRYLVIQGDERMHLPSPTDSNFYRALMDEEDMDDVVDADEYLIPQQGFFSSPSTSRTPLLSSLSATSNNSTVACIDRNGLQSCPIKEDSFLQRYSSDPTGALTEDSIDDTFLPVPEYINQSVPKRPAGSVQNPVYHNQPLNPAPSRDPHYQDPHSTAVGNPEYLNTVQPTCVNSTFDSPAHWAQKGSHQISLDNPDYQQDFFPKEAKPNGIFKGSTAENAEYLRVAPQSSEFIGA
T1 sequence (P35968 whole entry): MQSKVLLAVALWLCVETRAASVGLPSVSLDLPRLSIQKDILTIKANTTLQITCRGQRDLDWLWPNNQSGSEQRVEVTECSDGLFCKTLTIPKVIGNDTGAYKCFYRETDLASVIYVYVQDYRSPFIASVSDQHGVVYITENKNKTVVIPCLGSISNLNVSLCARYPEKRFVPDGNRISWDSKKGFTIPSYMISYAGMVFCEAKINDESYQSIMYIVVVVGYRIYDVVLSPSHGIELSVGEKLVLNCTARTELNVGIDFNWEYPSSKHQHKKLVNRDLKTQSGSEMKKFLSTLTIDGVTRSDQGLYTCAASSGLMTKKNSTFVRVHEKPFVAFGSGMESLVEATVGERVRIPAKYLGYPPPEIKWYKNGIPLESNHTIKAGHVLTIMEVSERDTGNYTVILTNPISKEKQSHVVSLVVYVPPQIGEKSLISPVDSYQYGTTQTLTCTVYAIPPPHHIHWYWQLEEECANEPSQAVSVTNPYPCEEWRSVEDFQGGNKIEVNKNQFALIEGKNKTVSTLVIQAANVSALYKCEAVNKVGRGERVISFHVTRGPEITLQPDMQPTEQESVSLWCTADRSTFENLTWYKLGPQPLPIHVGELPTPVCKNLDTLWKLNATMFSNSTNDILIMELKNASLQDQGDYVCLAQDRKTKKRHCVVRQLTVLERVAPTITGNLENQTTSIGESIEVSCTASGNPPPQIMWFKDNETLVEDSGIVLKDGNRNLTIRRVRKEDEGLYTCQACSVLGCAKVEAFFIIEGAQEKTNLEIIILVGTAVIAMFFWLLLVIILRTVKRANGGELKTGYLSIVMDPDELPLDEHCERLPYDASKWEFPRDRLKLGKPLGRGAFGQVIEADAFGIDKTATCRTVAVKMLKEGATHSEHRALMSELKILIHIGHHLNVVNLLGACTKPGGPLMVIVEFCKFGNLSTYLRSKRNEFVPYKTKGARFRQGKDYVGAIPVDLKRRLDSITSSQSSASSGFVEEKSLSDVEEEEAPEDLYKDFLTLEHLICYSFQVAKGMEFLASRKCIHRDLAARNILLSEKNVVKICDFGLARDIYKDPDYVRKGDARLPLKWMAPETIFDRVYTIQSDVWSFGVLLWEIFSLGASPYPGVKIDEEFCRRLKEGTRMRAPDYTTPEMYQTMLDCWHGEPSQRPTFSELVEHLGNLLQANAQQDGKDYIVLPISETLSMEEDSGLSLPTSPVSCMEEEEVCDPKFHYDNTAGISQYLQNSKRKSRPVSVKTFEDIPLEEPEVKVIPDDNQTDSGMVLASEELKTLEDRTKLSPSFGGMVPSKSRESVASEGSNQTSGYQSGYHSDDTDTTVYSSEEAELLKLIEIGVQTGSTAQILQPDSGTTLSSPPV

SMILES	IC50 [1]	IC50 [2]	IC50 [3]	IC50 [4]	IC50 [5]	Activity [6]	IC50 [7]	inhibition [8]	IC50 [9]	IC50 [10]	IC50 [11]
COc1cc(Nc2ncnc3cc(-c4ccc(F)cc4)sc23)cc(OC)c1OC	13500 nM	1900 nM	1900 nM	260 nM	450 nM	–	–	–	–	–	–
COc1cc(Nc2ncnc3cc(-c4ccc([N+](=O)[O-])cc4)sc23)cc(OC)c1OC	1100 nM	6300 nM	1300 nM	2000 nM	4900 nM	–	–	–	–	–	–
COc1ccc(/C=C\c2cc(OC)c(OC)c(OC)c2)cc1OP(=O)([O-])[O-].[Na+].[Na+] [FOSBRETABULIN DISODIUM]	–	–	–	–	–	34.9%	–	–	–	–	–
c1ccc(-c2cc3ncnc(Nc4ccc5[nH]ccc5c4)c3s2)cc1	–	–	–	–	–	–	80 nM	–	–	–	–
COc1cc(Nc2ncnc3cc(-c4ccc(Cl)cc4)sc23)cc(OC)c1OC	600 nM	87 nM	5 nM	3 nM	90 nM	–	–	36%	273 nM	3300 nM	–
COc1ccc(-c2cc3ncnc(Nc4cc(OC)c(OC)c(OC)c4)c3s2)cc1	430 nM	60 nM	4 nM	5 nM	170 nM	–	–	31%	52 nM	2800 nM	> 1000 nM
COc1cccc(-c2cc3ncnc(Nc4cc(OC)c(OC)c(OC)c4)c3s2)c1	8800 nM	3300 nM	5400 nM	3000 nM	3200 nM	–	–	–	–	–	–
